# In ChEMBL document CHEMBL1122348, “(E)-3-(4-Oxo-4H-quinazolin-3-yl)-2-propenoic acids, a new series of antiallergy agents” (1983):
# Active and inactive are the calls of the source. The rule behind the calls is not given here.
# Tested on: Rattus norvegicus
# Assay: Tested for antiallergy activity in rat passive cutaneous anaphylaxis (PCA) test at 32 mg/kg administered perorally; In active
# Assay type: functional, organism-based
# Design: dose 32 mg/kg
# Conditions: not given
row,SMILES,inhibition
1,CCN(CC)CCOc1ccc2ncn(/C=C/C(=O)O)c(=O)c2c1,inactive

# Tested on: Rattus norvegicus
# Assay: Anti-allergy activity test in rat passive cutaneous anaphylaxis (PCA) test at 16 mg/kg administered intraperitoneally
# Assay type: functional
# Conditions: ip, route intraperitoneal
# Summary of the method: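 Rats given the compound intraperitoneally at 16 mg/kg in the passive cutaneous anaphylaxis model. The read-out is percent inhibition of the cutaneous anaphylactic response, and some entries carry p values.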
row,SMILES,inhibition in vivo at 16 mg/kg
1,COC(=O)/C=C/n1cnc2ccc(SC)cc2c1=O,39%
2,COc1ccc2ncn(/C=C/C(=O)O)c(=O)c2c1,49%
3,Cc1nc2ccc(C3CC3)cc2c(=O)n1/C=C/C(=O)O,39%
4,CC(C)c1ccc2ncn(/C=C/C(=O)O)c(=O)c2c1,100%
5,CSc1ccc2ncn(CCC(=O)O)c(=O)c2c1,14%
6,COc1cc2ncn(/C=C/C(=O)O)c(=O)c2cc1OC,88%
7,CSc1ccc2ncn(/C=C\C(=O)O)c(=O)c2c1,11%
8,CSc1ccc2c(c1)C(=O)N(/C=C/C(=O)O)CN2,53%
9,COc1cc(OC)c2ncn(/C=C/C(=O)O)c(=O)c2c1,81%
10,CSc1ccc2ncn(/C=C/C(=O)O)c(=O)c2c1 [TIACRILAST],87%
11,CSc1ccc2ncn(/C(C)=C/C(=O)O)c(=O)c2c1,9%
12,Cc1cc(C)c2ncn(/C=C/C(=O)O)c(=O)c2c1,82%
13,CCN(CC)CCOc1ccc2ncn(/C=C/C(=O)O)c(=O)c2c1,16%
14,CC(C)Sc1ccc2ncn(/C=C/C(=O)O)c(=O)c2c1,59%
15,O=C(O)/C=C/n1cnc2ccc(O)cc2c1=O,56%
16,CC(C)Oc1ccc2ncn(/C=C/C(=O)O)c(=O)c2c1,87%
17,COc1cccc2c(=O)n(/C=C/C(=O)O)cnc12,82%
18,CS(=O)(=O)c1ccc2ncn(/C=C/C(=O)O)c(=O)c2c1,70%
19,O=C(O)/C=C/n1cnc2ccc(OCCO)cc2c1=O,67%
20,CC(C)c1cc(C(C)C)c2ncn(/C=C/C(=O)O)c(=O)c2c1,70%
21,C[S+]([O-])c1ccc2ncn(/C=C/C(=O)O)c(=O)c2c1 (stereo not drawn),89%
22,O=C(O)/C=C/n1cnc2ccc(C3CC3)cc2c1=O,100%
23,COC(=O)/C=C/n1cnc2ccc(OC(C)C)cc2c1=O,46%
24,O=C(O)/C=C/n1cnc2ccc(Cl)cc2c1=O,79%

# Tested on: Rattus norvegicus
# Assay: Percentage inhibition at 8 mg/kg administered intraperitoneally in rat passive cutaneous anaphylaxis (PCA) test, p<0.001
# Assay type: functional
# Conditions: ip, route intraperitoneal
row,SMILES,inhibition in vivo at 8 mg/kg
1,O=C(O)c1cc(=O)c2c(OCC(O)COc3cccc4oc(C(=O)O)cc(=O)c34)cccc2o1 [CROMOLYN SODIUM],46%

# Tested on: Rattus norvegicus
# Assay: Tested for antiallergy activity in rat passive cutaneous anaphylaxis (PCA) test at 32 mg/kg administered perorally
# Assay type: functional
# Conditions: route oral
row,SMILES,inhibition in vivo at 32 mg/kg
1,COc1ccc2ncn(/C=C/C(=O)O)c(=O)c2c1,23%
2,CC(C)c1ccc2ncn(/C=C/C(=O)O)c(=O)c2c1,89%
3,CSc1ccc2ncn(/C=C/C(=O)O)c(=O)c2c1 [TIACRILAST],75%
4,Cc1cc(C)c2ncn(/C=C/C(=O)O)c(=O)c2c1,70%
5,CC(C)Sc1ccc2ncn(/C=C/C(=O)O)c(=O)c2c1,56%
6,CC(C)Oc1ccc2ncn(/C=C/C(=O)O)c(=O)c2c1,70%
7,O=C(O)/C=C/n1cnc2ccccc2c1=O,55%
8,O=C(O)/C=C/n1cnc2ccc(OCCO)cc2c1=O,80%
9,O=C(O)c1cc(=O)c2c(OCC(O)COc3cccc4oc(C(=O)O)cc(=O)c34)cccc2o1 [CROMOLYN SODIUM],18%
10,CC(C)c1cc(C(C)C)c2ncn(/C=C/C(=O)O)c(=O)c2c1,91%
11,C[S+]([O-])c1ccc2ncn(/C=C/C(=O)O)c(=O)c2c1 (stereo not drawn),48%
12,O=C(O)/C=C/n1cnc2ccc(Cl)cc2c1=O,49%

# Tested on: Rattus norvegicus
# Assay: Tested for antiallergy activity in rat passive cutaneous anaphylaxis (PCA) test at 32 mg/kg administered perorally; 30 minute pretreatment time
# Assay type: functional
# Conditions: route oral
row,SMILES,inhibition in vivo at 32 mg/kg
1,COc1cc(OC)c2ncn(/C=C/C(=O)O)c(=O)c2c1,31%

# Tested on: Rattus norvegicus
# Assay: Tested for antiallergy activity in rat passive cutaneous anaphylaxis (PCA) test at 32 mg/kg administered perorally; 10 min pretreatment time
# Assay type: functional
# Conditions: route oral
row,SMILES,inhibition in vivo at 32 mg/kg
1,O=C(O)/C=C/n1cnc2ccc(C3CC3)cc2c1=O,81%

# Tested on: Rattus norvegicus
# Assay: Inhibitory dose administered perorally against anaphylactic bronchospasm in passively sensitized rats
# Assay type: functional
# Conditions: Bronchiole, po, read-out: ID50
row,SMILES,ED50
1,CC(C)c1ccc2ncn(/C=C/C(=O)O)c(=O)c2c1,0.05 mg/kg
2,CSc1ccc2ncn(/C=C/C(=O)O)c(=O)c2c1 [TIACRILAST],0.02 mg/kg

# Tested on: Rattus norvegicus
# Assay: Tested for antiallergy activity in rat passive cutaneous anaphylaxis (PCA) test at 32 mg/kg administered perorally; pretreatment time is 30 min
# Assay type: functional
# Conditions: route oral
row,SMILES,inhibition in vivo at 32 mg/kg
1,COc1cccc2c(=O)n(/C=C/C(=O)O)cnc12,45%
